Test results: ChEMBL document CHEMBL1153612, “Synthesis and antitumor activity of novel dithiocarbamate substituted chromones” (Eur J Med Chem, 2009)
One block for each molecule: values may come before it.

Columns and labels:
MCF7 = assay: Antiproliferative activity against human MCF7 cells after 72 hrs by MTT assay; type: functional, cell-based; conditions: MCF7, 72 h
Procedure, shortened: (§1)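 Cells seeded at 8000 per well in 96-well plates, exposed to compound for 72 h. MTT added at 0.5 mg/mL final and incubated 4 h. Formazan dissolved in DMSO, absorbance read at 570 nm. IC50 is the concentration giving 50% reduction in cell growth, reported as the mean of three repeated experiments.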

[1] = Antiproliferative activity against human LM7 cells after 72 hrs by MTT assay; type: functional, cell-based; conditions: LM7, 72 h; procedure, shortened: as §1
[2] = Cell cycle arrest in human MDA-MB-435S cells assessed as accumulation at G2/M phase at 0.13 uM after 48 hrs by flow cytometry; type: functional, cell-based
Procedure, shortened: (§2)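 Cells grown to about 70% confluence in 6-well plates, then treated with compound at three concentrations for 48 h. Cell-cycle phase distribution measured by flow cytometry (FACS).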

[3] = Cell cycle arrest in human MDA-MB-435S cells assessed as accumulation at G2/M phase at 0.12 uM after 48 hrs by flow cytometry; type: functional, cell-based; procedure, shortened: as §2
[4] = Cell cycle arrest in human MDA-MB-435S cells assessed as accumulation at S phase at 0.14 uM after 48 hrs by flow cytometry; type: functional, cell-based; procedure, shortened: as §2
[5] = Cell cycle arrest in human MDA-MB-435S cells assessed as accumulation at G0/G1 phase at 0.14 uM after 48 hrs by flow cytometry; type: functional, cell-based; procedure, shortened: as §2
[6] = Cell cycle arrest in human MDA-MB-435S cells assessed as accumulation at G0/G1 phase at 0.12 uM after 48 hrs by flow cytometry; type: functional, cell-based; procedure, shortened: as §2
[7] = Cell cycle arrest in human MDA-MB-435S cells assessed as accumulation at S phase at 0.13 uM after 48 hrs by flow cytometry; type: functional, cell-based; procedure, shortened: as §2
HEp-2 = assay: Antiproliferative activity against human Hep2 cells after 72 hrs by MTT assay; type: functional, cell-based; conditions: HEp-2, 72 h; procedure, shortened: as §1
[8] = Cell cycle arrest in human MDA-MB-435S cells assessed as accumulation at S phase at 0.12 uM after 48 hrs by flow cytometry; type: functional, cell-based; procedure, shortened: as §2
SW480 [9] = assay: Antiproliferative activity against human SW480 cells after 72 hrs by MTT assay; type: functional, cell-based; conditions: SW480, 72 h; procedure, shortened: as §1
[10] = Cell cycle arrest in human MDA-MB-435S cells assessed as accumulation at G0/G1 phase at 0.13 uM after 48 hrs by flow cytometry; type: functional, cell-based; procedure, shortened: as §2
[11] = Cell cycle arrest in human MDA-MB-435S cells assessed as accumulation at G2/M phase at 0.14 uM after 48 hrs by flow cytometry; type: functional, cell-based; procedure, shortened: as §2
[12] = Antiproliferative activity against human MDA-MB-435S cells after 72 hrs by MTT assay; type: functional, cell-based; procedure, shortened: as §1
HeLa = assay: Antiproliferative activity against human HeLa cells after 72 hrs by MTT assay; type: functional, cell-based; procedure, shortened: as §1
SW480 [13] = assay: Cell cycle arrest in human SW480 cells assessed as accumulation at G0/G1 phase at 1 uM after 48 hrs by flow cytometry; type: functional; procedure, shortened: as §2
SW480 [14] = assay: Cell cycle arrest in human SW480 cells assessed as accumulation at G0/G1 phase at 0.5 uM after 48 hrs by flow cytometry; type: functional; procedure, shortened: as §2
SW480 [15] = assay: Cell cycle arrest in human SW480 cells assessed as accumulation at S phase at 0.5 uM after 48 hrs by flow cytometry; type: functional; procedure, shortened: as §2
SW480 [16] = assay: Cell cycle arrest in human SW480 cells assessed as accumulation at G2/M phase at 0.7 uM after 48 hrs by flow cytometry; type: functional; procedure, shortened: as §2
SW480 [17] = assay: Cell cycle arrest in human SW480 cells assessed as accumulation at S phase at 1 uM after 48 hrs by flow cytometry; type: functional; procedure, shortened: as §2
SW480 [18] = assay: Cell cycle arrest in human SW480 cells assessed as accumulation at S phase at 0.7 uM after 48 hrs by flow cytometry; type: functional; procedure, shortened: as §2
SW480 [19] = assay: Cell cycle arrest in human SW480 cells assessed as accumulation at G0/G1 phase at 0.7 uM after 48 hrs by flow cytometry; type: functional; procedure, shortened: as §2
SW480 [20] = assay: Cell cycle arrest in human SW480 cells assessed as accumulation at G2/M phase at 0.5 uM after 48 hrs by flow cytometry; type: functional; procedure, shortened: as §2
SW480 [21] = assay: Cell cycle arrest in human SW480 cells assessed as accumulation at G2/M phase at 1 uM after 48 hrs by flow cytometry; type: functional; procedure, shortened: as §2

Structure (SMILES): O=c1cc(CSC(=S)N(CCCl)CCCl)oc2ccccc12
IC50 (MCF7): > 25 µM
IC50 [1]: > 25 µM
IC50 (HEp-2): 15.6 µM
IC50 (SW480 [9]): 25.1 µM
IC50 [12]: 3.7 µM
IC50 (HeLa): > 25 µM

Structure (SMILES): Cc1ccc2occ(CSC(=S)N3CCCC3)c(=O)c2c1
IC50 (MCF7): 41.4 µM
IC50 [1]: 3.4 µM
IC50 (HEp-2): 3.6 µM
IC50 (SW480 [9]): 5.9 µM
IC50 [12]: 1.9 µM
IC50 (HeLa): 4.4 µM

Structure (SMILES): O=c1c(CSC(=S)N2CCCC2)coc2ccccc12
IC50 (MCF7): > 25 µM
IC50 [1]: 6 µM
IC50 (HEp-2): 3.6 µM
IC50 (SW480 [9]): 2.3 µM
IC50 [12]: 3.8 µM
IC50 (HeLa): > 25 µM

Structure (SMILES): COc1ccc2c(=O)c(CSC(=S)N3CCOCC3)coc2c1
IC50 (MCF7): 11.8 µM
IC50 [1]: > 40 µM
IC50 (HEp-2): 4.8 µM
IC50 (SW480 [9]): 7.1 µM
IC50 [12]: > 40 µM
IC50 (HeLa): 9.5 µM

Structure (SMILES): CN(C(=S)SCc1coc2ccccc2c1=O)c1ccccc1
IC50 (MCF7): > 25 µM
IC50 [1]: > 25 µM
IC50 (HEp-2): > 25 µM
IC50 (SW480 [9]): > 25 µM
IC50 [12]: > 25 µM
IC50 (HeLa): > 25 µM

Structure (SMILES): O=c1c(SC(=S)N2CCCCC2)coc2ccc(Cl)cc12
IC50 (MCF7): > 25 µM
IC50 [1]: > 25 µM
IC50 (HEp-2): 12.2 µM
IC50 (SW480 [9]): > 25 µM
IC50 [12]: 13.3 µM
IC50 (HeLa): 8.3 µM

Structure (SMILES): CCOC(=O)c1cc(=O)c2cc(CSC(=S)N3CCOCC3)ccc2o1
IC50 (MCF7): > 25 µM
IC50 [1]: > 25 µM
IC50 (HEp-2): > 25 µM
IC50 (SW480 [9]): > 25 µM
IC50 [12]: > 25 µM
IC50 (HeLa): > 25 µM

More lines, main results first:

IC50 (MCF7): 0.38 µM
IC50 (SW480 [9]): 0.79 µM
IC50 (HeLa): 0.44 µM
Structure (SMILES): O=c1c(CSC(=S)N2CCCCC2)coc2ccc(Cl)cc12
IC50 [1]: 0.85 µM
Activity [2]: 20.6%
Activity [3]: 13.9%
Activity [4]: 33.6%
Activity [5]: 41.6%
Activity [6]: 60.8%
Activity [7]: 20.7%
IC50 (HEp-2): 0.28 µM
Activity [8]: 25.3%
Activity [10]: 58.7%
Activity [11]: 24.9%
IC50 [12]: 0.24 µM

IC50 (MCF7): 1 µM
IC50 (SW480 [9]): 0.69 µM
IC50 (HeLa): 9.8 µM
Structure (SMILES): O=c1c(Cl)c(CSC(=S)N2CCCCC2)oc2ccccc12
IC50 [1]: 3.3 µM
Activity (SW480 [13]): 26.51%
Activity (SW480 [14]): 39.39%
Activity (SW480 [15]): 37.84%
Activity (SW480 [16]): 27.96%
Activity (SW480 [17]): 34.22%
Activity (SW480 [18]): 35.2%
IC50 (HEp-2): 0.94 µM
Activity (SW480 [19]): 36.84%
Activity (SW480 [20]): 27.77%
Activity (SW480 [21]): 39.27%
IC50 [12]: 0.77 µM

IC50 (MCF7): > 25 µM
IC50 (SW480 [9]): > 25 µM
IC50 (HeLa): 6.6 µM
Structure (SMILES): CCOC(=O)c1cc(=O)c2cc(CSC(=S)N3CCCC3)ccc2o1
IC50 [1]: 18 µM
IC50 (HEp-2): 8.9 µM
IC50 [12]: 3.4 µM

IC50 (MCF7): > 40 µM
IC50 (SW480 [9]): 6.7 µM
IC50 (HeLa): 3.5 µM
Structure (SMILES): COc1ccc2c(=O)c(CSC(=S)N3CCCCC3)coc2c1
IC50 [1]: 4.7 µM
IC50 (HEp-2): 4.3 µM
IC50 [12]: 0.93 µM

IC50 (MCF7): 10 µM
IC50 (SW480 [9]): 2.3 µM
IC50 (HeLa): 11.9 µM
Structure (SMILES): COc1ccc2c(=O)cc(CSC(=S)N3CCCCC3)oc2c1
IC50 [1]: 5 µM
IC50 (HEp-2): 1.5 µM
IC50 [12]: 1.5 µM
